Reference: ChEMBL document CHEMBL1811814, “Synthesis and evaluation of indole, pyrazole, chromone and pyrimidine based conjugates for tumor growth inhibitory activities--development of highly efficacious cytotoxic agents” (Eur J Med Chem, 2010)

What was measured:
Format in all cases: functional
Set-up in all cases: scale not given: the % may be the effect or the level left
[1] = system: IGROV-1; test: Growth inhibition of human IGROV1 cells assessed tumor cell growth at 10^-5 M
Procedure, shortened: (§1)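 NCI 60-human-tumor-cell-line panel screen. Each compound was tested at a single concentration of 10^-5 M, and percent growth of tumor cells was recorded for each cell line. Growth inhibition was expressed from these percent-growth values.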

[2] = system: T47D; test: Growth inhibition of human T47D cells assessed tumor cell growth at 10^-5 M
Procedure, shortened: (§2)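 Single-dose screen at 10^-5 M across the 60 human tumor cell line panel, run to NCI standards. The value is the percent growth of each cell line in the presence of compound. Compounds active at this dose moved on to five-concentration testing (10^-4 to 10^-8 M).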

[3] = system: ACHN; test: Growth inhibition of human ACHN cells assessed tumor cell growth at 10^-5 M; procedure, shortened: as §1
[4] = system: U-251; test: Growth inhibition of human U251 cells assessed tumor cell growth at 10^-5 M; procedure, shortened: as §2
[5] = system: M14; test: Growth inhibition of human M14 cells assessed tumor cell growth at 10^-5 M; procedure, shortened: as §1
[6] = system: MOLT-4; test: Growth inhibition of human MOLT4 cells assessed tumor cell growth at 10^-5 M; procedure, shortened: as §1
[7] = system: CAKI-1; test: Growth inhibition of human Caki1 cells assessed tumor cell growth at 10^-5 M; procedure, shortened: as §1
[8] = system: SK-MEL-2; test: Growth inhibition of human SK-MEL-2 cells assessed tumor cell growth at 10^-5 M; procedure, shortened: as §1
[9] = system: OVCAR-3; test: Growth inhibition of human OVCAR3 cells assessed tumor cell growth at 10^-5 M; procedure, shortened: as §1
[10] = system: MDA-MB-231; test: Growth inhibition of human MDA-MB-231 cells assessed tumor cell growth at 10^-5 M; procedure, shortened: as §1
[11] = system: HOP-62; test: Growth inhibition of human HOP62 cells assessed tumor cell growth at 10^-5 M; procedure, shortened: as §1
[12] = system: RXF 393; test: Growth inhibition of human RXF393 cells assessed tumor cell growth at 10^-5 M; procedure, shortened: as §1
[13] = system: NCI-H226; test: Growth inhibition of human NCI-H226 cells assessed tumor cell growth at 10^-5 M; procedure, shortened: as §1
[14] = system: SN12C; test: Growth inhibition of human SN12C cells assessed tumor cell growth at 10^-5 M; procedure, shortened: as §1
[15] = system: SW-620; test: Growth inhibition of human SW620 cells assessed tumor cell growth at 10^-5 M; procedure, shortened: as §2
[16] = system: MDA-MB-435; test: Growth inhibition of human MDA-MB-435 cells assessed tumor cell growth at 10^-5 M; procedure, shortened: as §1
[17] = Growth inhibition of human […] cells assessed tumor cell growth at 10^-5 M; procedure, shortened: as §1
[18] = system: SNB-75; test: Growth inhibition of human SNB75 cells assessed tumor cell growth at 10^-5 M; procedure, shortened: as §2
[19] = system: Malme-3M; test: Growth inhibition of human MALME-3M cells assessed tumor cell growth at 10^-5 M; procedure, shortened: as §1
[20] = system: UO-31; test: Growth inhibition of human UO31 cells assessed tumor cell growth at 10^-5 M; procedure, shortened: as §2
[21] = system: HCT-116; test: Growth inhibition of human HCT116 cells assessed tumor cell growth at 10^-5 M; procedure, shortened: as §1
[22] = system: HCC 2998; test: Growth inhibition of human HCC2998 cells assessed tumor cell growth at 10^-5 M; procedure, shortened: as §1
[23] = system: A549; test: Growth inhibition of human A549 cells assessed tumor cell growth at 10^-5 M; procedure, shortened: as §1
[24] = system: NCI-H460; test: Growth inhibition of human NCI-H460 cells assessed tumor cell growth at 10^-5 M; procedure, shortened: as §1
[25] = system: NCI/ADR-RES; test: Growth inhibition of human NCI/ADR-RES cells assessed tumor cell growth at 10^-5 M; procedure, shortened: as §1
[26] = system: MDA-MB-468; test: Growth inhibition of human MDA-MB-468 cells assessed tumor cell growth at 10^-5 M; procedure, shortened: as §1
[27] = system: EKVX; test: Growth inhibition of human EKVX cells assessed tumor cell growth at 10^-5 M; procedure, shortened: as §1
[28] = system: KM12; test: Growth inhibition of human KM12 cells assessed tumor cell growth at 10^-5 M; procedure, shortened: as §1
[29] = system: A498; test: Growth inhibition of human A498 cells assessed tumor cell growth at 10^-5 M; procedure, shortened: as §1
[30] = system: SF-295; test: Growth inhibition of human SF295 cells assessed tumor cell growth at 10^-5 M; procedure, shortened: as §1
[31] = system: OVCAR-8; test: Growth inhibition of human OVCAR8 cells assessed tumor cell growth at 10^-5 M; procedure, shortened: as §1
[32] = system: SR; test: Growth inhibition of human SR cells assessed tumor cell growth at 10^-5 M; procedure, shortened: as §2
[33] = system: CCRF-CEM; test: Growth inhibition of human CCRF-CEM cells assessed tumor cell growth at 10^-5 M; procedure, shortened: as §1
[34] = system: LOX IMVI; test: Growth inhibition of human LOXIMVI cells assessed tumor cell growth at 10^-5 M; procedure, shortened: as §1
[35] = system: DU-145; test: Growth inhibition of human DU145 cells assessed tumor cell growth at 10^-5 M; procedure, shortened: as §1
[36] = system: OVCAR-5; test: Growth inhibition of human OVCAR5 cells assessed tumor cell growth at 10^-5 M; procedure, shortened: as §1
[37] = system: HOP-92; test: Growth inhibition of human HOP92 cells assessed tumor cell growth at 10^-5 M; procedure, shortened: as §1
[38] = system: SF-268; test: Growth inhibition of human SF268 cells assessed tumor cell growth at 10^-5 M; procedure, shortened: as §1
[39] = system: HT-29; test: Growth inhibition of human HT-29 cells assessed tumor cell growth at 10^-5 M; procedure, shortened: as §1
[40] = system: PC-3; test: Growth inhibition of human PC3 cells assessed tumor cell growth at 10^-5 M; procedure, shortened: as §1
[41] = system: HL-60(TB); test: Growth inhibition of human HL-60(TB) cells assessed tumor cell growth at 10^-5 M
Procedure, shortened: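 HL-60(TB), part of the 60-line panel, tested at a single concentration of 10^-5 M. The read-out is percent tumor cell growth relative to untreated growth.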

[42] = system: SNB-19; test: Growth inhibition of human SNB19 cells assessed tumor cell growth at 10^-5 M; procedure, shortened: as §2
[43] = system: TK-10; test: Growth inhibition of human TK10 cells assessed tumor cell growth at 10^-5 M; procedure, shortened: as §2
[44] = system: K562; test: Growth inhibition of human K562 cells assessed tumor cell growth at 10^-5 M; procedure, shortened: as §1
[45] = system: NCI-H522; test: Growth inhibition of human NCI-H522 cells assessed tumor cell growth at 10^-5 M; procedure, shortened: as §1
[46] = system: 786-0; test: Growth inhibition of human 786-0 cells assessed tumor cell growth at 10^-5 M; procedure, shortened: as §1
[47] = system: BT-549; test: Growth inhibition of human BT549 cells assessed tumor cell growth at 10^-5 M; procedure, shortened: as §1
[48] = system: NCI-H23; test: Growth inhibition of human NCI-H23 cells assessed tumor cell growth at 10^-5 M; procedure, shortened: as §1
[49] = Growth inhibition of human Hs 578T cells assessed tumor cell growth at 10^-5 M; procedure, shortened: as §1
[50] = system: HCT-15; test: Growth inhibition of human HCT15 cells assessed tumor cell growth at 10^-5 M; procedure, shortened: as §1
[51] = system: SK-MEL-28; test: Growth inhibition of human SK-MEL-28 cells assessed tumor cell growth at 10^-5 M; procedure, shortened: as §1
[52] = system: COLO 205; test: Growth inhibition of human COLO205 cells assessed tumor cell growth at 10^-5 M; procedure, shortened: as §1
[53] = system: MCF7; test: Growth inhibition of human MCF7 cells assessed tumor cell growth at 10^-5 M; procedure, shortened: as §1
[54] = system: SK-MEL-5; test: Growth inhibition of human SK-MEL-5 cells assessed tumor cell growth at 10^-5 M; procedure, shortened: as §1
[55] = system: SK-OV-3; test: Growth inhibition of human SKOV3 cells assessed tumor cell growth at 10^-5 M; procedure, shortened: as §1
[56] = system: UACC-62; test: Growth inhibition of human UACC62 cells assessed tumor cell growth at 10^-5 M; procedure, shortened: as §2
[57] = system: OVCAR-4; test: Growth inhibition of human OVCAR4 cells assessed tumor cell growth at 10^-5 M; procedure, shortened: as §1
[58] = system: UACC-257; test: Growth inhibition of human UACC257 cells assessed tumor cell growth at 10^-5 M; procedure, shortened: as §2
[59] = system: SF-539; test: Growth inhibition of human SF539 cells assessed tumor cell growth at 10^-5 M; procedure, shortened: as §1
[60] = system: NCI-H322M; test: Growth inhibition of human NCI-H322M cells assessed tumor cell growth at 10^-5 M; procedure, shortened: as §1

## CC1=NN(c2cccc(Cl)c2)C(=O)/C1=C\c1ccccn1
[1]
  Activity: 103.16%
[2]
  Activity: 100.29%
[3]
  Activity: 103.1%
[4]
  Activity: 115.89%
[5]
  Activity: 80.87%
[6]
  Activity: 111.67%
[7]
  Activity: 98.46%
[8]
  Activity: 112.74%
[9]
  Activity: 117.75%
[10]
  Activity: 106.88%
[11]
  Activity: 107.34%
[12]
  Activity: 114.31%
[13]
  Activity: 112.86%
[14]
  Activity: 91.77%
[15]
  Activity: 116.97%
[16]
  Activity: 117.42%
[17]
  Activity: 96.65%
[18]
  Activity: 103.79%
[19]
  Activity: 121.3%
[20]
  Activity: 81.52%
[21]
  Activity: 88.7%
[22]
  Activity: 120.72%
[23]
  Activity: 116.18%
[24]
  Activity: 117.15%
[25]
  Activity: 116.87%
[26]
  Activity: 116.6%
[27]
  Activity: 117.01%
[28]
  Activity: 111.47%
[29]
  Activity: 111.6%
[30]
  Activity: 118.39%
[31]
  Activity: 105.14%
[32]
  Activity: 112.11%
[33]
  Activity: 32.58%
[34]
  Activity: 116.29%
[35]
  Activity: 120.58%
[36]
  Activity: 116.2%
[37]
  Activity: 100.37%
[38]
  Activity: 100.43%
[39]
  Activity: 114.19%
[40]
  Activity: 113.15%
[41]
  Activity: 113.01%
[42]
  Activity: 111.92%
[43]
  Activity: 118.17%
[44]
  Activity: 102.25%
[45]
  Activity: 104.42%
[46]
  Activity: 113.47%
[47]
  Activity: 111.06%
[48]
  Activity: 111.77%
[49]
  Activity: 111.76%
[50]
  Activity: 114.26%
[51]
  Activity: 128.95%
[52]
  Activity: 112.21%
[53]
  Activity: 102.77%
[54]
  Activity: 103.51%
[55]
  Activity: 113.71%
[56]
  Activity: 101.53%
[57]
  Activity: 128.45%
[58]
  Activity: 115.54%
[59]
  Activity: 115.91%
[60]
  Activity: 123.35%

## O=C1/C(=C\c2cn(C(=O)c3ccccc3)c3ccccc23)c2ccccc2N1c1c(Cl)cccc1Cl
[1]
  Activity: 99.2%
[2]
  Activity: 92.4%
[3]
  Activity: 97.6%
[4]
  Activity: 88.4%
[5]
  Activity: 104.2%
[6]
  Activity: 89.6%
[7]
  Activity: 86.4%
[8]
  Activity: 102.9%
[9]
  Activity: 116.1%
[10]
  Activity: 103.3%
[11]
  Activity: 94.2%
[12]
  Activity: 150.7%
[13]
  Activity: 94.8%
[14]
  Activity: 89.5%
[15]
  Activity: 104.6%
[16]
  Activity: 115.5%
[17]
  Activity: 100.6%
[18]
  Activity: 82.2%
[19]
  Activity: 106%
[20]
  Activity: 76.9%
[21]
  Activity: 94%
[22]
  Activity: 101.6%
[23]
  Activity: 110%
[24]
  Activity: 111.1%
[25]
  Activity: 99.7%
[26]
  Activity: 97.7%
[27]
  Activity: 97.7%
[28]
  Activity: 111.3%
[29]
  Activity: 102.8%
[30]
  Activity: 126.6%
[31]
  Activity: 113.1%
[32]
  Activity: 99.5%
[33]
  Activity: 111.2%
[34]
  Activity: 97.6%
[35]
  Activity: 119.5%
[36]
  Activity: 94.2%
[37]
  Activity: 79.8%
[38]
  Activity: 99.9%
[39]
  Activity: 103.4%
[40]
  Activity: 71.8%
[41]
  Activity: 102.5%
[43]
  Activity: 118.8%
[44]
  Activity: 114.6%
[45]
  Activity: 90.9%
[46]
  Activity: 90.7%
[47]
  Activity: 106.5%
[48]
  Activity: 97.2%
[49]
  Activity: 107.3%
[50]
  Activity: 66.3%
[51]
  Activity: 113.4%
[52]
  Activity: 122.5%
[53]
  Activity: 95.7%
[54]
  Activity: 107.1%
[55]
  Activity: 111.6%
[56]
  Activity: 95.4%
[57]
  Activity: 99.5%
[58]
  Activity: 123.3%
[59]
  Activity: 104%
[60]
  Activity: 111.9%
